The text below walks through data of PMC3098311 (Nature, 2011).

In assay [1] the target is T1, FLS2 (Arabidopsis thaliana, UniProt Q9FL28). The assay is described as follows: Binding competition analysis with unlabeled peptides. Particulars: unlabeled peptide; ^125I-Tyr-CLV3p 1 nM; 30 min on ice; non-specific binding with 10 μM unlabeled Tyr-CLV3p; n=3. An outline of the steps:
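FLS2-HA expressed for 6 h in fls2 mesophyll protoplasts (2.5 × 10^5 cells); pellet from vortexed, iced and 10,000 ×g-spun extract in 25 mM MES/KOH pH 5.8, 3 mM MgCl2, 10 mM NaCl (50 μg protein). Incubated 30 min on ice with 100 fmol 125I-Tyr-CLV3p ± unlabeled competitor; blocked glass-fibre filtration, cold wash, gamma counting; specific = total − nonspecific (10–20 μM unlabeled); non-linear regression.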

The next assay concerns endogenous MPK3 and MPK6. The assay is described as follows: In-gel kinase assay of MAPK activation in mesophyll protoplasts. In kind it is cell-based, Arabidopsis.
The target of another assay is FLS2-BAK1 interaction (Arabidopsis thaliana, UniProt Q94F62+Q9FL28). The assay is described as follows: FLS2-BAK1 interaction by co-IP in protoplasts. The assay is classed as cell-based. Particulars: for block of flg22- and CLV3p-triggered FLS2-BAK1 interaction: antagonist peptide at 50 μM. Summed up: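 Mesophyll protoplasts came from 4-week soil-grown plants (23°C, 12 h/12 h). They were co-transfected with FLS2-HA and BAK1-FLAG and incubated for 6 h at room temperature. Cells were then exposed to flg22 (1, 10 nM), CLV3p (1 μM) or CLE40p (1 μM) for 10 min. Complexes were immunoprecipitated with anti-FLAG and detected with anti-HA on immunoblot.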
Sequence of FLS2-BAK1 interaction (Q9FL28 24-1173): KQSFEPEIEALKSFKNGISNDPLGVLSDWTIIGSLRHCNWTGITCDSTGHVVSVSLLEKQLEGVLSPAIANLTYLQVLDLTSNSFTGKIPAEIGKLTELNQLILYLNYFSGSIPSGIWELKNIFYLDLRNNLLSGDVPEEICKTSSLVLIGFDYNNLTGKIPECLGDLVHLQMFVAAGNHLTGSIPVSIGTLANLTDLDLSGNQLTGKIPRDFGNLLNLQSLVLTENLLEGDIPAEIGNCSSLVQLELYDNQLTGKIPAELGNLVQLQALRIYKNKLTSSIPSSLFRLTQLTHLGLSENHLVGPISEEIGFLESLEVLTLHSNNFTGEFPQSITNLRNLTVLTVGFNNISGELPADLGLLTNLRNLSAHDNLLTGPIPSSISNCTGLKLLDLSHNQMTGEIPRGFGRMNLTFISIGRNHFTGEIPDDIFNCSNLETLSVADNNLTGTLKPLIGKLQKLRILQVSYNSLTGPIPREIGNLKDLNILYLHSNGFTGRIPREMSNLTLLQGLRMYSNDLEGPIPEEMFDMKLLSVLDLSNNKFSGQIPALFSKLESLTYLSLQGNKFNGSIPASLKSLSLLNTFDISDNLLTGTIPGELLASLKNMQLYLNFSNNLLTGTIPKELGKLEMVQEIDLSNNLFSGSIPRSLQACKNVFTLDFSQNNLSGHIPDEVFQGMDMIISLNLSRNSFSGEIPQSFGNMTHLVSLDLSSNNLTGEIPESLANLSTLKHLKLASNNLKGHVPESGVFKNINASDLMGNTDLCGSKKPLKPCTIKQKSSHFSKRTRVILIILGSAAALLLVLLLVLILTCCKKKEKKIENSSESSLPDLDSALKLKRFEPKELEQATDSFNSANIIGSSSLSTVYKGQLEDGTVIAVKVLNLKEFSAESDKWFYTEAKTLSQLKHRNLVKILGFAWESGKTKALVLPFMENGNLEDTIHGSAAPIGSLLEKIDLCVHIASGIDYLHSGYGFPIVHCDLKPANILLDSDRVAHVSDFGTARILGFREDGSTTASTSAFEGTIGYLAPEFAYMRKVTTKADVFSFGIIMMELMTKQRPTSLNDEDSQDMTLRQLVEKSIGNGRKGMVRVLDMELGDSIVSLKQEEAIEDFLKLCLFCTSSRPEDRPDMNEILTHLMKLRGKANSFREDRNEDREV
Sequence of FLS2-BAK1 interaction (Q94F62 26-615 partner): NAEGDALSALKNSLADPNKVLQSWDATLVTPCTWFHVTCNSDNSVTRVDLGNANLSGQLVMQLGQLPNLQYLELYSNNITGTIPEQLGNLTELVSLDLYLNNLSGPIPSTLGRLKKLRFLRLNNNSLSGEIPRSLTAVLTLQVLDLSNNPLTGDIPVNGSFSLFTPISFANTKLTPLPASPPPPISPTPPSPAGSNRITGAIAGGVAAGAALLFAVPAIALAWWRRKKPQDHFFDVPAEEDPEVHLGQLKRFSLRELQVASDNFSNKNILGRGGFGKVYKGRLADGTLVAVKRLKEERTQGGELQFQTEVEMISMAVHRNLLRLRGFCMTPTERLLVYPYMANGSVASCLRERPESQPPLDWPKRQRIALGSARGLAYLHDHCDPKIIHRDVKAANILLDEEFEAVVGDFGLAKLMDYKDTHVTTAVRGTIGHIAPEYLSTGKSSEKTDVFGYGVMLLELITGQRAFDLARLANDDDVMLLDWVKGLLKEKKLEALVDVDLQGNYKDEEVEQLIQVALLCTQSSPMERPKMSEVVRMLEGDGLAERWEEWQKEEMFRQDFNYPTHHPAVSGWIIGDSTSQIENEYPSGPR

The next assay concerns FRK1, WRKY29 and WRKY30. The assay is described as follows: qRT-PCR of flg22 early marker genes in protoplasts. In kind it is cell-based, Arabidopsis. To be noted: peptides for 1 h, 1 μM CLV3p, 1 μM CLE40p, n=3. An outline of the steps:
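Mesophyll protoplasts were treated with peptides for 1 h. Total RNA was extracted with TRIzol, and cDNA was made from 1 μg RNA with M-MLV reverse transcriptase. SYBR green real-time PCR followed, with ACT2 as the control gene.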

For the next assay, the system named is Arabidopsis seedlings. The experiment in a line: Seedling growth inhibition analysis. The assay is classed as in vivo. Particulars: for root growth: WT seedlings, flg22 1, 10 nM, CLV3p 1 μM or CLE40p 1 μM. Summed up:
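Col-0, fls2, Ler, fls2-24 and clv2-1 seedlings were grown in 6-well plates in liquid 0.5× MS, 0.5% sucrose, pH 5.8. Treatment was flg22 (1, 10 nM) or CLV3p (1 μM), and growth was assessed after 6 or 8 days.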

The test system of the next assay is SAM. The assay is described as follows: Assay for CLV3p-mediated SAM arrest. The assay is classed as in vivo, Arabidopsis. To be noted: 1 μM peptide in liquid medium. An outline of the steps:
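Col-0 and fls2 seeds, twenty per dish, grown in liquid 0.5× MS with 0.5% sucrose (pH 5.8), with or without 1 μM CLV3p. SAMs were cut, fixed overnight at 4°C in 4% paraformaldehyde/4% DMSO, eosin-stained and paraffin-embedded. Sections of 8 μm were Giemsa-stained (0.1%, 5 min) and imaged by light microscopy.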

A further assay has as its system pWUS::GUS. The experiment in a line: pWUS::GUS reporter staining in the SAM. In kind it is in vivo, Arabidopsis. Particulars: seedlings grown 8 days with 1 μM peptide. An outline of the steps: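 pWUS::GUS seedlings were grown 8 days in liquid 0.5× MS/0.5% sucrose with or without 1 μM CLV3p, ΔCLV3p or flg22. They were fixed in 90% cold acetone for 20 min. Seedlings were vacuum-infiltrated with pH 7.0 phosphate buffer containing ferro/ferricyanide, Triton X-100, EDTA and 1 mM X-Gluc, then held 3 h at 37°C. Samples were dehydrated to 70% ethanol and imaged under a stereomicroscope.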

Assay [2] deals with FRK1, WRKY29, WRKY30, MYB15, MYB51 and PEP3. The assay is described as follows: qRT-PCR of immune marker genes in isolated SAM tissues. In kind it is in vivo, Arabidopsis. To be noted: n=3.
The test system of another assay is WUS. The experiment in a line: qRT-PCR of WUS in isolated SAM tissues. In kind it is in vivo, Arabidopsis. Particulars: 1 μM CLV3p for 1 h; WT and mutant seedlings; n=3. Summed up: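 Seedlings grew 8 days in liquid 0.5× MS, 0.5% sucrose, pH 5.8, then got 1 h peptide treatment (1 nM or 1 μM). SAM tissues were harvested after snap-freezing in liquid nitrogen, and RNA was TRIzol-extracted. SYBR Green real-time qRT-PCR used ACT2 as the control gene.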

Assay [3] concerns the target T1, FLS2. The experiment in a line: Direct binding assay, saturation and specific binding of ^125I-Tyr-CLV3p. Summed up:
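HA-tagged FLS2 was expressed for 6 h in fls2 mesophyll protoplasts (2.5 × 10^5 cells). Pelleted extract (50 μg total protein) was in pH 5.8 MES/KOH binding buffer with MgCl2, NaCl and DTT. Extract was incubated with 100 fmol 125I-Tyr-CLV3p, with or without unlabeled Tyr-CLV3p, for 30 min on ice. Bound label was collected on BSA-blocked glass-fibre filters and gamma-counted. Specific binding = total minus non-specific (10–20 μM unlabeled). Kd came from saturation/Scatchard nonlinear regression and sites per cell from Bmax; s.d., n=3.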

Entries after “also recorded” stand apart in the source; their conditions may differ. Where a SMILES comes first, the peptide text is derived from it. [ ]: non-standard residue; d: D form. Tyr(3-I) = N[C@@H](Cc1ccc(O)c(I)c1)C(=O)O; Hyp = O=C(O)[C@@H]1C[C@@H](O)CN1

T1 sequence (Q9FL28 24-1173): as the sequence (Q9FL28 24-1173) above

As for RTVP^hSGP^hDPLHH [CLV3p], the “competition with ^125I-Tyr-CLV3p for specific binding to FLS2” value (“competition with ^125I-Tyr-CLV3p” below) on FLS2 [1] is reported as “could be competed”. Also, in the assay on endogenous MPK3 and MPK6 (protoplasts, 1 μM CLV3p, 1 μM ΔCLV3p or 100 nM flg22 for 10 min), the MAPK activation result is “activated similar MAPK activities”. In addition, the “concentration of equal potency in peptide titration, FLS2 and BAK1 co-IP” value at FLS2-BAK1 interaction (CLV3p, 10 min) is 1 µM. Moreover, the “flg22 early marker gene activation” value with FRK1, WRKY29 and WRKY30 is listed as “activated similar early marker genes; also recorded: triggers flg22 marker gene activation”. In addition, the shoot growth result in the assay on Arabidopsis seedlings (Col-0 and Ler WT seedlings, flg22 1, 10 nM or CLV3p 1 μM, 6 or 8 days) is recorded as “did not inhibit shoot growth”. In addition, in the assay on Arabidopsis seedlings (6 or 8 days), the root growth result is “caused stronger root growth arrest”. In addition, in the assay with Arabidopsis seedlings (clv2-1 seedlings, CLV3p 1 μM), the “root growth arrest in the clv2-1 mutant” value is “abolished”. Further, the “growth effect in two independent fls2 mutants” value in the assay on Arabidopsis seedlings (fls2 and fls2-24 seedlings, flg22 1, 10 nM or CLV3p 1 μM) is reported as “retained”. In addition, the SAM growth arrest result with SAM was “very active in triggering the typical SAM arrest; also recorded: suppresses the SAM in Col-0 and fls2 plants”. Also, the “repression of pWUS::GUS reporter” value in the assay with pWUS::GUS is reported as “repression of a sensitive pWUS::GUS reporter; also recorded: represses pWUS::GUS expression”. In assay [2] (1 nM flg22 or 1 μM CLV3p for 1 h, WT and mutant seedlings), the “immune marker gene activation in the SAM” value is “in WT, clv1-1, clv2-1 but not fls2-24”. For the same molecule, the “exogenous CLV3p needed for complementation of clv3-2 for immune marker gene expression in the SAM” value in [2] (clv3-2 seedlings treated with 0-100 nM CLV3p for 1 h) was “nM range”. The “repression of WUS in the SAM” value with WUS was “only in the SAM of WT and fls2-24, but not clv1-1 and clv2-1”.

`CC(C)C[C@H](NC(=O)[C@@H]1CCCN1C(=O)[C@H](CC(=O)O)NC(=O)[C@@H]1C[C@@H](O)CN1C(=O)CNC(=O)[C@H](CO)NC(=O)[C@@H]1C[C@@H](O)CN1C(=O)[C@@H](NC(=O)[C@@H](NC(=O)[C@H](CCCNC(=N)N)NC(=O)[C@@H](N)Cc1ccc(O)c(I)c1)[C@@H](C)O)C(C)C)C(=O)N[C@@H](Cc1c[nH]cn1)C(=O)N[C@@H](Cc1c[nH]cn1)C(=O)O` [^125I-Tyr-CLV3p] (H-[Tyr(3-I)]RTV[Hyp]SG[Hyp]DPLHH-OH; N-terminus and C-terminus assumed) displayed a Kd at FLS2 [3] of 34.7 nM. For the same molecule, the “binding sites per cell” value at FLS2 [3] (estimated from Bmax and 50 ug protein from 2.5 × 10^5 cells, total cell extracts) was 6.36 × 10^4 binding sites per cell. In addition, on FLS2 [3] (wild-type FLS2 expressed in null fls2 protoplasts, non-specific binding with 20 μM unlabeled Tyr-CLV3p, n=3), the “specific binding of ^125I-Tyr-CLV3p” value is reported as “showed specific binding; also recorded: specifically binds to FLS2”.

For the molecule QRLSTGSRINSAKDDAAGLQ [flg22-Δ2], the “competition with ^125I-Tyr-CLV3p” value on FLS2 [1] is reported as “could be competed”. For the same molecule, the “block of flg22- and CLV3p-triggered FLS2-BAK1 interaction” value on FLS2-BAK1 interaction was “effectively competed with and blocked flg22 and CLV3p signalling”; on FLS2-BAK1 interaction (listed as Flg22-Δ2) it was “blocks CLV3p and flg22 signalling”.

As for YRTVP^hSGP^hDPLHH [Tyr-CLV3p], on FLS2 [1], the “competition with ^125I-Tyr-CLV3p” value is “could be competed”.

On to RTVP^hSGP^hDPLH [ΔCLV3p], for which the “activating or blocking FLS2 signalling” value in the assay on endogenous MPK3 and MPK6 (Fig. 1a, data not shown) is given as “ineffective in activating or blocking FLS2 signalling”.

With “RQVP^hTGSDPLHH [CLE40p, reference compound]”, the “flg22 early marker gene activation” value in the assay with FRK1, WRKY29 and WRKY30 is recorded as “did not promote”. For the same molecule, the root growth result with Arabidopsis seedlings (6 or 8 days) is “root growth inhibition”. The SAM growth arrest entry with SAM was “triggered the growth arrest of SAM”. Further, in the assay with pWUS::GUS, the “repression of pWUS::GUS reporter” value is “repression of WUSCHEL (WUS)”.
